MPTP block: blocks calcium-induced mitochondrial swelling | isolated mouse mitochondria, Ca2+ swelling absorbance, 30 min | 360,000 tested, 1.4% active | inhibition, % at 10 µM | AID 602449;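 active = inhibition of 50% or more, scaled per plate between neutral and stimulator controls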;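 also: 0% = DMSO wells given calcium and 100% = 1 mM EGTA wells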
proCasp7 act: counter-screen: procaspase-7 (human) activation | recombinant procaspase-7, Ac-DEVD-pNA absorbance 405 nm; D23A/D198A/D206A triple mutant, cannot self-cleave; scale: DMSO 0, 5 µM enzyme 100 | activation, % at 8.5 µM | 330,000 tested, 0.093% active;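 active = percent activation above the screen-wide mean plus 3 SD, cut at about 25% in these data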
Target sequence (P55210 whole entry D23A/D198A/D206A): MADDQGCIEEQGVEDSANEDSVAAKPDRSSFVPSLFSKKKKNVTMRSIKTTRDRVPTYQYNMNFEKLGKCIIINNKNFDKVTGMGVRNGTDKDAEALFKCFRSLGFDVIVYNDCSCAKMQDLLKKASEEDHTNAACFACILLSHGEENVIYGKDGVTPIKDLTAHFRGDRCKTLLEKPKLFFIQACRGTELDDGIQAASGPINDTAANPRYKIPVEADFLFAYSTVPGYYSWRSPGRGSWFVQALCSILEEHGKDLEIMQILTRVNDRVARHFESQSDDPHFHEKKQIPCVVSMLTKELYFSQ
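Replicates: singlicate. Assay system: Procaspase-7 triple mutant (PC-7 D3A). Signal: 405 nm absorbance of p-nitroaniline. Times: 1 h preincubation, 2 h reaction. Buffer or medium: Zinc-free HEPES pH 7.4 with 300 mM NaCl, 0.01% Triton X-100. Also added: DEVD-pNA substrate. Benchmarks: DMSO wells as 0%, DMSO with 5 µM added PC-7 as 100%.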
aDG glyco act: alpha-DG glycosylation activation. 360,000 tested, 0.22% active. AID 624168. Pro5-aDG cells, alpha-DG glycosylation AlphaScreen (IIH6); 0% Pro5, 100% B10-LARGE cell signal. activation, % at 10 µM;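 active = activation of at least 8% versus controls, or a plate z-score of at least 8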;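 also: Pro5 are CHO cells carrying HIG-tagged alpha-DG that lacks glycosylation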
procasp3 activ: activates human procaspase-3. recombinant procaspase-3 D3A, Ac-DEVD-pNA absorbance 405 nm. 330,000 tested, 0.11% active. P42574. activation, % at 8.5 µM. AID 463141;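 active = activation above the mean of all tested compounds plus 3 SD, cut at about 21% in these data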;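 also: 0% = DMSO alone and 100% = DMSO wells spiked with extra 5 µM PC-3 D3A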
Target sequence (P42574 whole entry D9A/D28A/D175A): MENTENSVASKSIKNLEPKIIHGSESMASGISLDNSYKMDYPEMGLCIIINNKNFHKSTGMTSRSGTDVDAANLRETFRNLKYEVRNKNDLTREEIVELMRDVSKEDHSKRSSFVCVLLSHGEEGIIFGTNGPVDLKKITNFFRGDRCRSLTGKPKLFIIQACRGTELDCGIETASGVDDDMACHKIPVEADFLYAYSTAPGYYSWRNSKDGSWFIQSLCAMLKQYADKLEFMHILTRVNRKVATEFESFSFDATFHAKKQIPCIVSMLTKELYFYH
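material = Procaspase-3 D3A mutant | probe or stimulus = Ac-DEVD-pNA | compound = single dose, 8.5 µM nominal compound, 0.8% DMSO | timing = 1 h preincubation, 2 h reaction | measured by = 405 nm absorbance of p-nitroaniline, reads at 0 and 120 min | benchmarks = DMSO-only low control, 5 µM PC-3 D3A high control | repeats = singlicate, each compound tested once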
NR3A LBD binder: modulates the human NR3A ligand-binding domain | NR3A LBD differential scanning fluorimetry, Tm shift; 0% = protein alone, 100% = glycine-bound protein | 340,000 tested, 2.5% active | Tm shift relative to glycine control, % at 25 µM;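 active = melting temperature shift of at least 10% of the positive control shift, at one fixed dose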
* hit, by the source's call; . = no result shown. The list is not random: actives were taken first. Their share in the collection is about 3.7%.

SMILES	MPTP block	proCasp7 act	aDG glyco act	procasp3 activ	NR3A LBD binder
COC(=O)c1nn(-c2ccccc2)c(Cl)c1/C=N/O	0	9	0	-1	-5
COc1ccc(C(=O)Nc2ccc(NC(=O)c3ccco3)cc2)cc1	0	3	0	-1	16*
CC(C)c1ccc(NC(=O)COC(=O)CSc2nnc(N)s2)cc1	-4	8	0	1	13*
COc1cc(Cl)c(CNC[C@H]2O[C@@H](n3cnc4c(=O)[nH]c(N)nc43)[C@H](O)[C@@H]2O)c(Cl)c1O	-1	.	0	.	.
COc1ccc(-c2n[nH]c(C)c2-c2cnn(-c3ccccc3)c2)c(O)c1	5	-5	0	4	-3
Cc1ccc(NS(=O)(=O)c2ccc(NC(=O)c3cccs3)cc2)c(C)c1	7	1	0	0	29*
Cc1cccc(NC(=O)c2nc[nH]c2C(=O)NCCCCCCNC(=O)c2[nH]cnc2C(=O)Nc2cccc(C)c2)c1	2	3	0	2	4
COc1ccc(/C=C/C(=O)NC(=S)Nc2cc([N+](=O)[O-])ccc2O)cc1OC	2	-17	0	-8	19*
CC(Sc1nnc(C(C)Oc2ccccc2F)o1)C(=O)NCc1ccc2c(c1)OCO2 (configuration not stated)	-1	1	0	13	1
C[C@H]1CN([C@@H](C)CO)C(=O)Cc2cc(NS(C)(=O)=O)ccc2O[C@@H]1CN(C)Cc1ccc(Cl)c(Cl)c1	1	1	0	14	-3
Cc1cc(Cl)c(S(N)(=O)=O)cc1OCC(=O)NC1CCCCC1	1	1	0	-2	0
Cc1ccccc1CN1C(=O)CSCC1(C)C(=O)NC(C)C (configuration not stated)	0	.	0	.	.
CCC(=O)N1CCc2cc(Br)cc(S(=O)(=O)NCCN3CCCC3)c21	0	4	0	8	-2
O=C(O)c1cccc(COc2ccccc2Cl)c1	-1	-7	0	5	-1
O=C(CSc1ccccc1)Nc1nnc(COc2ccc(Cl)cc2)s1	-16	-20	0	-10	14*
COC(=O)c1ccccc1NC(=O)c1c(O)c2c([nH]c1=O)CCCC2	1	0	0	7	1
COc1ccc(Br)c(C(=O)OCC(=O)Nc2cc(C)on2)c1	0	.	0	.	.
Cc1nc2ccc(NC(=O)COc3ccccc3C)cc2s1	-1	-8	0	-5	32*
COc1cc(/C=N\NC(=O)c2sc(N)nc2C)cc(OC)c1OC	-1	6	0	-2	17*
CCc1ccc(S(=O)(=O)Nc2cc(SCC(=O)O)c(O)c3ccccc23)cc1	-2	-16	8.1*	-5	2
Nc1nc(SCC(=O)Nc2ccc([N+](=O)[O-])cc2)[nH]c(=O)c1NC(=O)c1ccc(Br)cc1	0	2	0	-3	31*
Cc1ccc(S(=O)(=O)N2c3ccccc3CC2C)cc1 (configuration not stated)	0	-8	0	7	-1
O=Cc1ccc(N2N=C(c3ccccc3)CC2c2ccccc2)cc1 (configuration not stated)	1	-27	0	-46	2
O=C(O)CN1C(=O)/C(=C\c2cc(Br)ccc2OCc2ccc(Cl)cc2Cl)SC1=S	4	-19	0	-11	29*
COCCOC(=O)c1c(C)oc2ccc(NS(=O)(=O)c3cccs3)cc12	-5	-3	0	2	0
SMILES	MPTP block	proCasp7 act	aDG glyco act	procasp3 activ	NR3A LBD binder
CC(C)=CCc1cc([C@@H]2CC(=O)c3ccc(O)c(CC=C(C)C)c3O2)ccc1O	0	-10	0	9	11*
O=C1N=c2ccccc2=C1c1sc(NS(=O)(=O)c2ccccc2)nc1O	0	9	0	6	-6
CCc1nc2ccc(C(=O)Nc3cccc(NS(C)(=O)=O)c3)cn2c1N(CC)CCOC	0	.	0	.	.
O=C(CSc1ccc(Cl)cc1)OCc1nnc(-c2ccccc2)o1	1	-1	0	5	19*
O=C(CCN1C(=O)CC1c1ccco1)N1CCOCC1 (configuration not stated)	0	.	0	.	.
CCN(c1ccccc1)S(=O)(=O)c1cccc(C(=O)NCC2(N(C)C)CCCCC2)c1	-1	-3	0	11	25*
COc1ccc(OCC(=O)O/N=C(\N)Cc2ccc(Cl)cc2)cc1	1	4	0	1	15*
COc1ccc(OC)c(S(=O)(=O)Nc2ccc(O)c3ccccc23)c1	-1	-28	3.2*	-12	-1
Cc1cc(=O)oc2cc(OCCSCCN3CCCC3)ccc12	0	4	0	-1	12*
Cc1ccc(Cn2c(SCC(=O)N(C)C3CCS(=O)(=O)C3)nc3ccccc3c2=O)cc1 (configuration not stated)	0	4	0	1	0
COc1ccc(/C=N/NC(=O)c2cc3c(ccc4ccccc43)o2)cc1OC	-1	.	0	.	20*
Brc1ccc(Nc2nc(-c3cccnc3)cs2)cc1	27	5	0	1	21*
Oc1ccccc1-c1nc(NC2CCCC2)c2ccccc2n1	-1	-1	0	-4	19*
O=C(Nc1nc(-c2ccc(S(=O)(=O)N3CCOCC3)cc2)cs1)c1ccccc1	-2	1	0	5	-3
O=S(=O)(Nc1nc2ccccc2nc1Nc1ccc2c(c1)OCCO2)c1cccs1	37	8	0	5	13*
COc1cc2nc(SCc3ccc(C(F)(F)F)cc3)n(Cc3cccs3)c(=N)c2cc1OC	8	3	0	6	24*
CC(C)CC(=O)NC(=S)Nc1nc(-c2ccccc2)cs1	4	-6	0	-4	-2
O=C1OCCN1C(=O)[C@H]1[C@H](c2ccc([N+](=O)[O-])cc2)C(c2cccc(Cl)c2)=NN1c1ccc(Br)cc1	1	1	0	0	7
C/C(N)=C(/C#N)C(=O)COc1ncnc2ccccc12	0	-1	0	2	0
C/C(=N\NC(=O)CSCc1ccc([N+](=O)[O-])cc1)c1cccc(Br)c1	0	5	0	-1	-10
O=C(Cc1cccc(NC(=O)C2CCN(S(=O)(=O)c3cccc([N+](=O)[O-])c3)CC2)c1)Nc1cccc(C(=O)N2CCCCC2)c1	0	.	0	.	11*
COc1ccc2c(c1)C(CC(C)=O)N(c1ccc(-c3cccs3)cc1)C(c1ccsc1)=C2 (configuration not stated)	3	.	0	.	.
